DENV2 CPE: inhibitors of DENV2 cytopathic effect, primary screen, cell-based, plate reader, single concentration. DENV2-infected cells, cytopathic effect rescue. CPE inhibition, % at 9.99 µM. 350,000 tested, 1.7% active. AID 651640, 2012; in the data active means CPE inhibition above about 20%, passing the limit was not always enough; inconclusive means no clear call, values can overlap the other calls; tested in BHK-21 cells;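 further: 0% = median of neutral control wells and 100% = median of positive control wells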
MLL AF4-AF9 inh: inhibitors of AF4 peptide binding to AF9, primary screen, biochemical, AlphaScreen, biotin-AF4 peptide, FLAG-AF9, single point; Protein AF-9 (Homo sapiens), P42568; inhibition, % at 10 µM; 350,000 tested, 0.47% active; AID 651704, 2012;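 active means every replicate reaching a set inhibition limit, whatever the replicate mean, cut at about 25% in these data; inconclusive means mean inhibition reaches that limit but some replicates miss it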;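 further: 0% = plate neutral control median and 100% = total signal loss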
SIRT5 inh: SIRT5 desuccinylase inhibitors, primary screen, biochemical, fluorescence imaging, single point, set 5; inhibition, % at 15 µM; NAD-dependent protein deacylase sirtuin-5, mitochondrial (Homo sapiens), Q9NXA8; 330,000 tested, 1.1% active; Purified SirT5, succinyl-peptide AMC, trypsin-coupled fluorescence; AID 652115, 2013; in the data active means inhibition above about 15%; inconclusive means no clear call, values can overlap the other calls
Target sequence (Q9NXA8 whole entry, looked up): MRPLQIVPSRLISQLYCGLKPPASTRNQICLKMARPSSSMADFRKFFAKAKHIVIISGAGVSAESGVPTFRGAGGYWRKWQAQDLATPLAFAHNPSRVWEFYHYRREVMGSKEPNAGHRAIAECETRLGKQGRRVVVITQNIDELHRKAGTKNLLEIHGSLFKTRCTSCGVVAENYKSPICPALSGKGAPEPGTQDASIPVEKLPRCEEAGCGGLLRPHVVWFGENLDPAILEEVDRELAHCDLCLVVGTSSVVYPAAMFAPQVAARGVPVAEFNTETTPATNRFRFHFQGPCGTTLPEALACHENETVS
S100A4 inh HTS: inhibitors of S100A4-myosin IIA peptide binding, primary screen, biochemical, fluorescence polarization, TAMRA-MyoIIA peptide. Protein S100-A4 (Homo sapiens), P26447. inhibition, % at 10.7 µM. 360,000 tested, 0.14% active;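 active means mean inhibition of at least 70% across replicates, with every replicate also reaching that level; inconclusive means mean inhibition reaches 70% but some replicates fall short; inactive means mean inhibition below 70%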
Target sequence (P26447 whole entry, looked up): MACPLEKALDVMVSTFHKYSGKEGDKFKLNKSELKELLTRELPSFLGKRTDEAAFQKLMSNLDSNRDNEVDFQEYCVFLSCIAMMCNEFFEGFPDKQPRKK
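Material: S100A4 monomer protein / Buffer or medium: 50 mM HEPES pH 7.2, 10 mM CaCl2, 100 mM KCl / Times: 5 min incubation before reading / Benchmarks: neutral control DMSO, positive control TFP / Reagent: labelled myosin peptide probe, 5 nM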
CaV13 FRET inh: Disruptors of the CACNA1D IQ motif to Ca2+-dependent inactivation inhibitor domain association, primary screening, Förster resonance energy transfer in intact living …. HEK cells, CFP/YFP FRET ICDI-IQ, plate reader, 10 min; percent FRET-ratio fall versus neutral wells. 340,000 tested, 0.098% active. AID 743397. inhibition, % at 12.3 µM;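 active means mean replicate inhibition of at least 30% and at least 1% of replicates passing that level; inconclusive means only one of the two criteria is met; inactive means neither criterion is met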;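 further: 0% = median of the neutral control wells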
Numbers without * were called inactive; ? = inconclusive; / = no result given. An excerpt weighted towards active compounds, which were near 2.7% of everything screened.

SMILES | DENV2 CPE | MLL AF4-AF9 inh | SIRT5 inh | S100A4 inh HTS | CaV13 FRET inh
O=C(Cc1ccccn1)N1CCCCN2[C@H](C1)[C@H](c1ccc(-c3ccccc3)cc1)[C@@H]2CO | 43.0* | -3.0 | -2.9 | 8.0 | /
CCN1C[C@]2(COC)CC[C@H](OC)[C@@]34C5C[C@H]6C(=O)C5[C@](O)(C[C@H]6OC)[C@@](O)(C(OC)C23)[C@@H]14 (some centres undefined) | 44.4* | -1.4 | / | 3.7 | /
O=C(O)[C@H]1[C@H](CO)[C@H]2Cn3c(ccc(-c4ccncc4)c3=O)[C@@H]1N2C(=O)C1CCCCC1 | -2.3 | -4.5 | -54.1 | 99.4* | /
c1ccc(Nc2ccc(Nc3ccccc3)cc2)cc1 | 40.8* | / | / | 5.3 | /
COC(=O)[C@H]1[C@H](CO)[C@H]2Cn3c(ccc(C4=CCCC4)c3=O)[C@@H]1N2Cc1ccccn1 | -11.9 | 0.4 | -2.8 | -48.6 | /
CCCN1[C@@H]2c3cccc(=O)n3C[C@H]1[C@H](CO)[C@H]2C(=O)N(C)C | -2.4 | 0.4 | 6.0 | 7.9 | /
CCCC#Cc1ccc([C@@H]2[C@H]3CN(C(=O)Cc4ccccn4)CCCCN3[C@H]2CO)cc1 | -2.9 | 0.7 | -0.6 | 5.0 | /
N#CC1=C(N)Oc2c(c(=O)sc3ccccc23)C1c1ccncc1 (centres undefined) | 3.0 | -1.2 | 15.8* | 6.6 | -4.5
O=C1CNC[C@H]2[C@@H](c3ccc(Br)cc3)[C@@H](CO)N12 | -10.6 | -3.8 | -2.0 | 2.0 | /
C[C@@H]1CN([C@@H](C)CO)C(=O)c2c(c3ccccc3n2C)-c2ccccc2CO[C@H]1CN(C)C(=O)Oc1ccccc1 | -4.2 | 10.6 | 2.9 | 7.4 | /
c1ccc(CN2CCN(Cc3ccc4ccccc4c3)CC2)cc1 | 11.3 | -5.7 | 5.0 | 10.5 | -3.0
CCN(CC)c1ccc(N=Cc2c(O)n(CCc3ccc(OC)c(OC)c3)c(=O)[nH]c2=O)cc1 | / | / | / | / | -5.6
CCOC(=O)[C@]12Cc3ccc(C)cc3[C@H]1N(C1CCCCC1)C(=O)c1ccccc12 | 3.5 | -0.4 | -2.0 | 12.9 | -5.9
CCN1[C@@H]2Cn3c(ccc(-c4cccc(C(=O)N(C)C)c4)c3=O)[C@H]1[C@@H](C(=O)OC)[C@@H]2CO | -3.1 | -27.2 | -1.3 | -26.2 | /
O=C(O)[C@@H]1[C@@H](CO)[C@@H]2Cn3c(ccc(-c4cncnc4)c3=O)[C@H]1N2C(=O)NC1CCCC1 | 0.4 | -1.8 | -16.2 | 10.1 | /
O=C1CNC[C@@H]2[C@H](c3ccc(Br)cc3)[C@@H](CO)N12 | ? | -3.8 | -4.1 | 1.0 | /
O=C(CCN1CCCCC1)Nc1ccc(Cl)cc1C(=O)c1ccccc1 | -7.8 | 5.1 | -1.4 | 2.5 | -19.5
CN(C)CCN(CC1CCCN(Cc2ccccc2F)C1)C(=O)Cc1ccccc1F (centres undefined) | 10.3 | 3.2 | -1.7 | -15.1 | -4.9
O=c1[nH]c(=O)n(Cc2ccco2)c(O)c1C=NC1CCN(Cc2ccccc2)CC1 | ? | 48.2* | -4.9 | -5.2 | -4.1
CCOC(=O)[C@]12Cc3c(cc(OC)c(OC)c3OC)[C@H]1N(C1CCCCC1)C(=O)c1ccccc12 | 5.8 | 0.6 | 20.3* | -1.4 | -6.2
O=c1[nH]c2ccccc2n1C1CCN(C(c2cc3ccccc3o2)c2nnnn2-c2ccc3c(c2)OCCO3)CC1 (centres undefined) | -12.1 | -0.4 | -3.3 | -6.3 | -5.3
CCOC(=O)[C@]12Cc3ccc(C)cc3[C@H]1N(C1CCCCC1)C(=O)c1cc(OC)ccc12 | 55.2* | -5.2 | 2.9 | 49.0 | -5.7
COc1ccc(CCn2c(O)c(C=Nc3ccc(F)cc3)c(=O)[nH]c2=O)cc1OC | 0.8 | 0.4 | 16.0* | 2.7 | -15.9
CCOS(C)(=O)=O | 47.7* | / | / | 20.7 | /
COC(=O)[C@H]1[C@H](CO)[C@H]2Cn3c(ccc(-c4ccccc4)c3=O)[C@@H]1N2C(=O)c1ccccc1F | 5.3 | / | -19.7 | / | /
SMILES | DENV2 CPE | MLL AF4-AF9 inh | SIRT5 inh | S100A4 inh HTS | CaV13 FRET inh
O=C(Cc1ccccn1)N1CCCCN2[C@H](CO)[C@@H](c3ccc(-c4ccccc4)cc3)[C@H]2C1 | 6.3 | -3.3 | -4.3 | 10.7 | /
CCN(CC)C(=O)c1ccc(NC(=O)COc2ccccc2F)cc1 | / | -0.4 | 20.8* | -2.0 | -3.8
CNC(=S)N(C)CCc1cc2c(c(OC)c1C=C1C(=O)NC(=O)NC1=O)OCO2 | 2.2 | 64.5* | 0.0 | -1.9 | -4.1
CCOC(=O)[C@@H]1[C@@H]2NC(=O)N(C)[C@@]1(C)Oc1ccccc12 | 8.3 | -3.7 | -3.0 | 1.5 | /
CN1CCN(c2ccc([N+](=O)[O-])c3no[n+]([O-])c23)CC1 | -2.2 | 1.9 | -6.3 | 112.5* | -6.7
COc1cccc(CN2CC3(C2)[C@H](c2ccccc2)[C@H](CO)N3C(=O)Cc2ccccc2)c1 | 4.3 | 2.3 | 6.6 | -9.5 | /
CCCN1[C@@H]2c3ccc(-c4ccc(F)cc4)c(=O)n3C[C@H]1[C@H](CO)[C@H]2C(=O)OC | -3.8 | 0.3 | -0.6 | 22.2 | /
C=C[C@@H]1C2=CCOC(=O)C2=CO[C@H]1O[C@@H]1O[C@H](CO)[C@@H](O)[C@H](O)[C@H]1O | 22.7* | -1.3 | / | -2.7 | -5.5
CCC(=NCc1cccnc1)c1c(O)n(-c2ccccc2C)c(=O)[nH]c1=O | 3.2 | -2.1 | 0.6 | -0.9 | -14.2
O=C(O)[C@H]1[C@H](CO)[C@H]2Cn3c(ccc(-c4ccc(F)cc4)c3=O)[C@@H]1N2CC1CCCCC1 | 0.8 | 1.4 | 2.2 | -0.4 | /
O=C1NC(=O)N(c2ccc3c(c2)OCO3)C(=O)/C1=C/c1ccc(N2CCCC2)o1 | 77.4* | 2.3 | 4.9 | -22.3 | -6.5
CN1CCN(c2ccc(S(=O)(=O)C(F)(F)F)cc2[N+](=O)[O-])CC1 | -10.7 | 6.0 | 20.5* | -20.0 | -2.3
COc1cccc(CC(=O)N(C)C2CCCN(Cc3ccccc3F)C2)c1 (centres undefined) | ? | -1.4 | 18.3* | -6.4 | -1.8
c1cc(-c2ccc(C3[C@H]4CNC[C@@H]3N4CC3CC3)cc2)ccn1 (some centres undefined) | 9.8 | 38.5* | 1.2 | 3.6 | /
C=CCN1C(=O)NC(=O)/C(=C/c2c(CCN(C)C(=O)c3ccccc3)cc3c(c2OC)OCO3)C1=O | -4.1 | -2.0 | / | -3.2 | /
Cc1[nH]c2ccc(O)cc2c1CCN | 54.7* | 31.9* | -3.3 | 5.4 | -5.3
CCOC(=O)N1CCC(NC(=O)CCc2nc(C3=CCN(C)CC3)no2)CC1 | 4.5 | 32.5* | -3.3 | 0.4 | -5.7
CN(C)c1cccc(CN2CCN(c3ccccc3)CC2)c1 | 3.8 | 12.6 | 15.4* | 8.5 | -5.9
CC1CCC(C(C)C)C(OC(=O)Cn2c(COc3ccccc3)[n+](C)c3ccccc32)C1 (centres undefined) | -1.5 | 25.2* | 2.5 | 1.2 | -2.6

Compound activity: PubChem, Broad Institute
